ChEMBL document CHEMBL4613274, “Chimeric Peptidomimetics of SOCS 3 Able to Interact with JAK2 as Anti-inflammatory Compounds” (ACS Med Chem Lett, 2020)
Calls of active or inactive are those of the source. The rule behind the calls is not given here. Square brackets hold non-standard residues; d marks the D form. Peptide text beside a SMILES is read from it. βAla = NCCC(=O)O

Tests used:
RAW264.7 [1] = test: Antiinflammatory activity against mouse RAW264.7 cells assessed as reduction in IFNgamma and IL6-induced mRNA expression of Ccl5 at […] pretreated for 90 mind followed by IFNgamma and IL6 stimulation for 1 hr by Trizol reagent based RT-PCR analysis; format: functional, cell-based
Outline: (§1)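 RAW264.7 murine macrophage-like cells; peptides (conjugated to HIV Tat 48–60 for cell entry) or Ala/Arg negative-control peptide at 12.5 μM, then IFNγ+IL-6 stimulation 1 h. Cxcl10, Ccl5 and Nox2 mRNA quantified by real-time PCR.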

RAW264.7 [2] = test: Antiinflammatory activity against mouse RAW264.7 cells assessed as reduction in IFNgamma and IL6-induced mRNA expression of Cxcl10 at […] pretreated for 90 mind followed by IFNgamma and IL6 stimulation for 1 hr by Trizol reagent based RT-PCR analysis; format: functional, cell-based; outline: as §1
RAW264.7 [3] = test: Antioxidant activity against mouse RAW264.7 cells assessed as reduction in IFNgamma and IL6-induced mRNA expression of Nox2 at […] pretreated for 90 mind followed by IFNgamma and IL6 stimulation for 1 hr by Trizol reagent based RT-PCR analysis; format: functional, cell-based; outline: as §1
[4] = molecular target: Signal transducer and activator of transcription 3 (Mus musculus) (UniProt P42227); test: (§2) Inhibition of IFNgamma and IL6 induced STAT3 nuclear translocation in mouse VSMC cells at 5 uM pretreated for 90 mins using TAMRA-conjugated peptide followed by IFNgamma and IL6 stimulation for 1 hr by DAPI staining based immunofluorescence assay relative to control; format: cell-based
Chain of Signal transducer and activator of transcription 3 (Mus musculus) (P42227 whole entry): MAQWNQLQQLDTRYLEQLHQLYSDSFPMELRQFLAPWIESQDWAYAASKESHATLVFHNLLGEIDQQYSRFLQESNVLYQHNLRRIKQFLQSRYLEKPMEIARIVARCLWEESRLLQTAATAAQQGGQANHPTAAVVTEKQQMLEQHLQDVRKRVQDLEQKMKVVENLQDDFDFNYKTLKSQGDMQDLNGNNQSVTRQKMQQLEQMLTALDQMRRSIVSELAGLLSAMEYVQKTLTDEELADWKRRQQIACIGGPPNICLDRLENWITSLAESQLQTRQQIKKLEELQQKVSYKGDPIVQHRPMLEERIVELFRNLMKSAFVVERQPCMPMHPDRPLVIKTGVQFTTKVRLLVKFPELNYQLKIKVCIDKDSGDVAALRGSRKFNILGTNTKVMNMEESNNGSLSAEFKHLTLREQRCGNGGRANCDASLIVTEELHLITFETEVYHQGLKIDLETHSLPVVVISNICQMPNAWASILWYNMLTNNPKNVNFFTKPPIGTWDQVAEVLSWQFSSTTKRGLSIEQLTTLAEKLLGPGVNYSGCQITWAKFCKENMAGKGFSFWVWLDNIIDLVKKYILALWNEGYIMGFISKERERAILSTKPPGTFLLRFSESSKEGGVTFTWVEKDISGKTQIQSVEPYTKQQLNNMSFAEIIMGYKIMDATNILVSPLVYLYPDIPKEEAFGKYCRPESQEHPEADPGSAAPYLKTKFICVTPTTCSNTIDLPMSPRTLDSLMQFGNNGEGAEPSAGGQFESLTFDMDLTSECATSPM
Outline: (§3)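 Primary mouse VSMCs stimulated with IFNγ+IL-6 with or without TAMRA-labeled peptide 5 μM; immunofluorescence for phospho-STAT3 with DAPI nuclear counterstain, confocal imaging. P-STAT3 fluorescence intensity given as percentage, mean ± SEM, n = 3 independent experiments.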

[5] = molecular target: Tyrosine-protein kinase JAK2 (Homo sapiens, UniProt O60674); test: Binding affinity to human N-terminal His-tagged JAK2 catalytic domain (826 to 1132 end residues) at 25 degree C by microscale thermophoresis assay
Chain of Tyrosine-protein kinase JAK2 (O60674 whole entry, the tested form may be a part): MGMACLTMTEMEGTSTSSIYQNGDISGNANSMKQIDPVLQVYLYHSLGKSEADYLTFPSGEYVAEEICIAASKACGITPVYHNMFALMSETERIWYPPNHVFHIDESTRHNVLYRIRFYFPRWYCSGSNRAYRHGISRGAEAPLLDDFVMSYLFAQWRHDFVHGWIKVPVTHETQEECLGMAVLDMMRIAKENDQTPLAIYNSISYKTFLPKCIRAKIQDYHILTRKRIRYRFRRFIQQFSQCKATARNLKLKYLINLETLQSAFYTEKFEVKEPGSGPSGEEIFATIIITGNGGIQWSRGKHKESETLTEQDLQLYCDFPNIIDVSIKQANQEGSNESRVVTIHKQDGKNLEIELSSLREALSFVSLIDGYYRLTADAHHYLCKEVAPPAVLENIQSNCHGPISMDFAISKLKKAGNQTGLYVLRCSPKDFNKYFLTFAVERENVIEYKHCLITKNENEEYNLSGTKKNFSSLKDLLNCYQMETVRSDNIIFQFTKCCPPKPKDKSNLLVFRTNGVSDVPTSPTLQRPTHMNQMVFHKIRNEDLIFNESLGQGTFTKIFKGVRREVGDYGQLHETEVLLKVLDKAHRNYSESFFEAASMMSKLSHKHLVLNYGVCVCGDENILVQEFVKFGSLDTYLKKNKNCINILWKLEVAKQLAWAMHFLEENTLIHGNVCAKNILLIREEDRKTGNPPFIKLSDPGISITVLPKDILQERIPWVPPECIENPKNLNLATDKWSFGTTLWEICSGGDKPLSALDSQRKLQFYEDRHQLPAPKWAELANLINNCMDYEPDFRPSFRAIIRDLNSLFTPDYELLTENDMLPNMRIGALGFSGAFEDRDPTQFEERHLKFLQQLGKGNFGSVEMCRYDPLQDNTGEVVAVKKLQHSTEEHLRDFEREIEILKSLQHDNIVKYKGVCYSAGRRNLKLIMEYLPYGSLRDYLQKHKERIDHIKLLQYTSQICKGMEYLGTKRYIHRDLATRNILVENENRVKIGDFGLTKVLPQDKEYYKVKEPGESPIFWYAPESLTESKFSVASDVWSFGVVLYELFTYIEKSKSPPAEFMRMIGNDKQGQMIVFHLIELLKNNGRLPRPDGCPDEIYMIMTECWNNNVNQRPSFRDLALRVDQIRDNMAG
Outline: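 JAK2 catalytic domain binding by microscale thermophoresis; labeled target with 1:1 serial dilutions of peptide (14–16 samples) from stocks of ~404–409 μM in labeling buffer pH 7.5. Temperature-induced fluorescence change plotted versus peptide concentration; KD from fitting of binding isotherm.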

[6] = Stability of compound in FBS assessed as drug degradation at 80 uM incubated for 2 hrs by RP-HPLC analysis; format: physicochemical; settings: cattle, fetal bovine serum (FBS); read-out: Drug degradation
Outline: (§4)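 Pure peptides incubated in fetal bovine serum; decrease of chromatographic peak area followed over time, expressed as area percentage remaining.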

[7] = Stability of compound in FBS assessed as decrease in chromatographic peak at 80 uM incubated up to 4 hrs by RP-HPLC analysis; format: physicochemical; settings: cattle; outline: as §4
[8] = molecular target: Signal transducer and activator of transcription 3 (Mus musculus) (UniProt P42227); test: as §2, with “activation” for “nuclear translocation”, “cells assessed as decrease in STAT3 phosphorylation” for “cells”; format: cell-based; outline: as §3
[9] = Stability of compound in FBS assessed as residual concentration at 80 uM incubated for 2 hrs by RP-HPLC analysis; format: physicochemical; settings: cattle, fetal bovine serum (FBS); read-out: Stability; outline: as §4
[10] = Drug distribution in cytoplasm of mouse VSMC measured after 2 hrs by confocal microscopy; format: ADME, subcellular; settings: in vitro
Outline: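 Primary murine vascular smooth muscle cells exposed to fluorescent (TAMRA-labeled), Tat 48–60-conjugated peptides; uptake and subcellular distribution imaged by confocal microscopy after 2 h.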

inhibition [4] | Activity [5] | metabolised at 2 h, 80 µM [6] [%] | Stability [7] | inhibition [8] [%] | Kd [5] [µM] | remaining at 2 h, 80 µM [9] [%] | Drug uptake [10] | Compound | Activity (RAW264.7 [1]) | Activity (RAW264.7 [2]) | Activity (RAW264.7 [3])
inactive |  |  |  |  |  |  |  | Ac-AAARAAARAAARAAARAAARAAAA-NH2 | inactive | inactive | inactive
 | Dose-dependent effect | 100 | Stable |  |  |  |  | Ac-FSSKSEYQLVVNAVRKLQESGFYWSAVT-NH2 |  |  | 
Active | Dose-dependent effect |  | Stable | 65 | 11 | 70 | Active | CC(=O)N[C@@H](CCCCN)C(=O)NCCC(=O)N[C@@H](Cc1ccccc1)C(=O)N[C@@H](CO)C(=O)N[C@@H](CO)C(=O)N[C@@H](CCCCN)C(=O)N[C@@H](CO)C(=O)N[C@@H](CCC(=O)O)C(=O)N[C@@H](Cc1ccc(O)cc1)C(=O)N[C@@H](CCC(N)=O)C(=O)N[C@@H](CC(C)C)C(=O)NCCC(=O)NCCC(=O)N[C@@H](Cc1ccccc1)C(=O)N[C@@H](Cc1ccc(O)cc1)C(=O)N[C@@H](Cc1c[nH]c2ccccc12)C(=O)N[C@@H](CO)C(=O)N[C@@H](C)C(=O)N[C@H](C(=O)N[C@H](C(N)=O)[C@@H](C)O)C(C)C (Ac-K[βAla]FSSKSEYQL[βAla][βAla]FYWSAVT-NH2) | Active | Active | Active
Active |  |  |  | 65 |  | 40 | Active | CC(=O)N[C@@H](CC(C)C)C(=O)N[C@@H](CCCCN)C(=O)N[C@H](C(=O)N[C@@H](Cc1ccccc1)C(=O)N[C@@H](CO)C(=O)N[C@@H](CO)C(=O)N[C@@H](CCCCN)C(=O)N[C@@H](CO)C(=O)N[C@@H](CCC(=O)O)C(=O)N[C@@H](Cc1ccc(O)cc1)C(=O)N[C@@H](CCC(N)=O)C(=O)N[C@@H](CC(C)C)C(=O)N[C@H](C(=O)N[C@H](C(=O)N[C@@H](CC(N)=O)C(=O)N[C@@H](C)C(=O)N[C@H](C(=O)N[C@@H](CCCNC(=N)N)C(=O)N[C@@H](CCCCN)C(=O)N[C@@H](CC(C)C)C(=O)N[C@@H](CCC(N)=O)C(=O)N[C@@H](CCC(=O)O)C(=O)N[C@@H](CO)C(=O)NCC(N)=O)C(C)C)C(C)C)C(C)C)[C@@H](C)O | Active | Active | Active
 | Dose-dependent effect |  | Stable |  |  |  |  | Ac-VVNAVRKLQESGFYWSAVT-NH2 |  |  | 
